pEC50, pIC50, pKi: −log10 of the molar value. Values after ≈ are worked out from the molar mass of the structure shown.
Key:
Acetylcholinesterase [1] = target: T1, Acetylcholinesterase (Homo sapiens, UniProt P22303); test: Inhibition of recombinant human erythrocyte AChE using acetyl-or butyrylthiocholine iodide as substrate preincubated for 5 mins followed by substrate addition and measured every min for 10 mins by Ellman's method
[2] = target: T2, 5-hydroxytryptamine receptor 4 (Homo sapiens, UniProt Q13639); test: Inhibition of human recombinant 5HT4 receptor at 1 x 10^-6M incubated for 60 mins relative to control; conditions: dose 1.0 10^-6M
In short: (§1)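 Membranes (2.5 μg protein) from a stable recombinant line expressing h5-HT4(b) receptor. Incubated in duplicate at 25 °C for 60 min with 0.2 nM [3H]-GR113808 in 25 mM Tris pH 7.4, with drug at 10^-6 or 10^-8 M. GF/C filtration; non-specific binding defined with 30 μM serotonin. Ki from five-point inhibition curves, ± SD.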

[3] = target: T2, 5-hydroxytryptamine receptor 4; test: Inhibition of human recombinant 5HT4 receptor at 1 x 10^-8M incubated for 60 mins relative to control; conditions: dose 1.0 10^-8M; in short: as §1
[4] = target: T2, 5-hydroxytryptamine receptor 4; test: Binding affinity to human recombinant 5HT4 receptor assessed as inhibition constant incubated for 60 mins
Acetylcholinesterase [5] = target: T1, Acetylcholinesterase; test: Inhibition of recombinant human erythrocyte AChE using acetyl-or butyrylthiocholine iodide as substrate at 1 x 10^-6M preincubated for 5 mins followed by substrate addition and measured every min for 10 mins by Ellman's method relative to control; conditions: dose 1.0 10^-6M, time 15.0 min
In short: (§2)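 AChE from human erythrocytes (0.05 U final) or recombinant AChE (0.025 U final), diluted in 20 mM HEPES pH 8 with 0.1 % Triton X-100, in an Ellman assay. DTNB is 0.3 mM in phosphate buffer pH 7.4 and compound is in DMSO. Enzyme and compound are preincubated 5 min at 25 °C. Reaction starts with 1 mM acetylthiocholine iodide solution.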

[6] = Cytotoxicity against human MRC5 cells assessed as growth inhibition at 10 uM incubated for 72 hrs by MTS assay relative to control; type: toxicity, cell-based; conditions: read-out: Activity
In short: (§3)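 MRC5-SV2 cells in D-MEM with 10 % FCS, treated 24 h after plating with compound from DMSO stock (DMSO 1 % final). After 72 h, MTS added for 3 h at 37 °C and absorbance read at 490 nm. Growth inhibition = (1 − OD treated/OD control) × 100, triplicate experiments.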

Cholinesterase = Cholinesterase (Equus caballus, UniProt P81908); test: Inhibition of equine serum BuChE using Acetyl and butyrylthiocholine iodide as substrate preincubated for 5 mins followed by substrate addition and measured every min for 10 mins by Ellman's method
P-glycoprotein (ABCB1) [7] = target: T3, P-glycoprotein (ABCB1) (Homo sapiens, UniProt P08183); test: Inhibition of P-glycoprotein mediated Rhodamine-123 efflux in human NCI/ADR-RES cells assessed as increase in intracellular fluorescence at 1 uM incubated for 24 hrs relative to control; type: cell-based; conditions: probe Rhodamine-123
In short: (§4)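 NCI/ADR-RES cells in RPMI with 10 % FCS, seeded 24 h before the assay. […] Washed three times, lysed in Tris/SDS, fluorescence read (ex 507/em 528 nm). Cyclosporin A as positive control.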

[8] = Thermodynamic solubility of compound at pH 7.4 by classical shake-flask method; type: physicochemical; conditions: buffer, read-out: Therm_solubility
In short: (§5)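 Shake-flask thermodynamic solubility (OECD 105, miniaturized). 1 mg of solid added to 4 mL of water or potassium phosphate buffer at pH 7.4 or 12 (n = 3), sonicated and shaken horizontally at room temperature for 48 h. After centrifugation, supernatant was mixed 1:1 with acetonitrile/DMSO and quantified by UV at 326 nm against a four-point calibration curve.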

[9] = Mutagenicity in Salmonella typhimurium TA100 by Ames test; type: toxicity; conditions: salmonella enterica subsp. enterica serovar typhimurium
In short: (§6)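 Semi-quantitative spot test with S. typhimurium TA97a, TA98, TA100 and TA102, with and without S9 mix.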

[10] = Oral bioavailability in Wistar rat at 1 to 9 mg/kg; type: ADME, organism-based; conditions: in vivo, dose 1-9 mg/kg
In short: (§7)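 Oral doses of 1, 3 and 9 mg/kg alongside iv and ip dosing, in 0.9 % saline, n = 3 per dose. Terminal plasma under isoflurane at six time points, UHPLC–MS/MS quantification. Bioavailability from non-compartmental AUCs, with the methods giving F = (AUCpo/AUCip) × (Doseip/Dosepo).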

[11] = Cytotoxicity against human MRC5 cells assessed as growth inhibition at 1 uM incubated for 72 hrs by MTS assay relative to control; type: toxicity, cell-based; conditions: read-out: Activity; in short: as §3
[12] = target: T2, 5-hydroxytryptamine receptor 4; test: Partial agonist activity at human recombinant 5HT4 receptor at 1 x 10^-8M incubated for 60 mins; type: functional
P-glycoprotein (ABCB1) [13] = target: T3, P-glycoprotein (ABCB1); test: Inhibition of P-glycoprotein mediated Rhodamine-123 efflux in human NCI/ADR-RES cells assessed as increase in intracellular fluorescence at 10 uM incubated for 24 hrs relative to control; type: cell-based; conditions: probe Rhodamine-123; in short: as §4
[14] = Mutagenicity in Salmonella typhimurium TA98 by Ames test; type: toxicity; conditions: salmonella enterica subsp. enterica serovar typhimurium; in short: as §6
[15] = Thermodynamic solubility of compound by classical shake-flask method; type: physicochemical; conditions: read-out: Therm_solubility; in short: as §5
[16] = Mutagenicity in Salmonella typhimurium TA102 by Ames test; type: toxicity; conditions: salmonella enterica subsp. enterica serovar typhimurium; in short: as §6
[17] = AUC in Wistar rat at 3 mg/kg, ip; type: ADME, organism-based; conditions: in vivo
In short: (§8)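 Single ip dose in 0.9 % saline (10 mL/kg mouse, 2 mL/kg rat), n = 3 per dose. CSF from cisterna magna and cardiac-puncture blood taken under isoflurane at six time points. Protein precipitation, then UHPLC–MS/MS (LLOQ 1 ng/mL). AUC0–∞ by linear trapezoidal non-compartmental analysis.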

[18] = Intrinsic solubility of the compound at pH 12 by classical shake-flask method; type: physicochemical; conditions: buffer
In short: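 Shake-flask method: 1 mg compound in 4 mL pH 12 phosphate buffer with KCl, n = 3. Sonicated, shaken at room temperature for 48 h, centrifuged. Supernatant mixed 1:1 with acetonitrile/DMSO (99:1) and quantified by UV at 326 nm against a four-point calibration curve.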

[19] = Oral bioavailability in C57BL6 mouse at 1 to 9 mg/kg; type: ADME, organism-based; conditions: in vivo, dose 1-9 mg/kg; in short: as §7
[20] = Mutagenicity in Salmonella typhimurium TA97a by Ames test; type: toxicity; conditions: salmonella enterica subsp. enterica serovar typhimurium; in short: as §6
[21] = AUC in C57BL6 mouse at 3 mg/kg, ip; type: ADME, organism-based; conditions: in vivo; in short: as §8
[22] = target: T2, 5-hydroxytryptamine receptor 4; test: Partial agonist activity at human recombinant 5HT4 receptor expressed in […] cells assessed as cAMP accumulation in presence of serotonin by HTRF analysis; type: functional, cell-based
In short: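 COS-7 cells grown in DMEM with 10 % dialyzed FCS and transiently transfected with HA-tagged h5-HT4R, then plated at 16,000 cells/well. At 24 h, cells were exposed for 10 min at 37 °C to 5-HT4 ligands in HEPES-buffered saline containing 0.1 % BSA and 0.1 mM RO-20-1724. Cells were lysed with 0.1 % Triton X-100 and cAMP measured by HTRF.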

Acetylcholinesterase [23] = target: T1, Acetylcholinesterase; test: Inhibition of recombinant human erythrocyte AChE using acetyl-or butyrylthiocholine iodide as substrate at 1 x 10^-5M preincubated for 5 mins followed by substrate addition and measured every min for 10 mins by Ellman's method relative to control; conditions: dose 1.0 10^-5M, time 15.0 min; in short: as §2

T1 sequence (P22303 whole entry): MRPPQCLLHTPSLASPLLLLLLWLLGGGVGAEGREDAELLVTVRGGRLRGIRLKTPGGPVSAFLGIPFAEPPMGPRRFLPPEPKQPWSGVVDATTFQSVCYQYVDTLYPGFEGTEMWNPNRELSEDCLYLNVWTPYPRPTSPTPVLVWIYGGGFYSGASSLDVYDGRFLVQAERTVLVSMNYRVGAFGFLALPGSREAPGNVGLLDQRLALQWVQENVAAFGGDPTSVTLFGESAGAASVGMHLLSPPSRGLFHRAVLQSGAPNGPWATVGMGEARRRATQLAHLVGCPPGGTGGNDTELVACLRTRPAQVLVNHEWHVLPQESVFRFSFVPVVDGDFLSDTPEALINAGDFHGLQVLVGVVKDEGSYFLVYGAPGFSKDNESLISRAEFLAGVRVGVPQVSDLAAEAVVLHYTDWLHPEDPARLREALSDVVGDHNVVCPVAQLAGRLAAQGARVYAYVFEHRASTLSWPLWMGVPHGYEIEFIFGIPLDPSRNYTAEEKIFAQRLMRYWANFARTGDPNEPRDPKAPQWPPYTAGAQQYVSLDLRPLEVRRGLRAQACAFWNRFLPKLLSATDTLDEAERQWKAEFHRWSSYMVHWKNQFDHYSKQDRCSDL
T2 sequence (Q13639 whole entry): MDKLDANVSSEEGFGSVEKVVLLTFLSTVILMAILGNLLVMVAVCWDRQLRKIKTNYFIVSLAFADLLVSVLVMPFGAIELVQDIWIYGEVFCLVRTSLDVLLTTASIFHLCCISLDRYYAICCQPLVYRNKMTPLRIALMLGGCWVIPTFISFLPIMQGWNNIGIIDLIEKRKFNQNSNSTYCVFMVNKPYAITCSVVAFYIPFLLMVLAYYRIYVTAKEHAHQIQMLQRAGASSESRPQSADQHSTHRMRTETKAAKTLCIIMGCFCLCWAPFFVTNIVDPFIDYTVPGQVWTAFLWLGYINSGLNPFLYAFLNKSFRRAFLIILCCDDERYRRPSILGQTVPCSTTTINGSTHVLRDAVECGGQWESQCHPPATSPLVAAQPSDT
T3 sequence (P08183 whole entry): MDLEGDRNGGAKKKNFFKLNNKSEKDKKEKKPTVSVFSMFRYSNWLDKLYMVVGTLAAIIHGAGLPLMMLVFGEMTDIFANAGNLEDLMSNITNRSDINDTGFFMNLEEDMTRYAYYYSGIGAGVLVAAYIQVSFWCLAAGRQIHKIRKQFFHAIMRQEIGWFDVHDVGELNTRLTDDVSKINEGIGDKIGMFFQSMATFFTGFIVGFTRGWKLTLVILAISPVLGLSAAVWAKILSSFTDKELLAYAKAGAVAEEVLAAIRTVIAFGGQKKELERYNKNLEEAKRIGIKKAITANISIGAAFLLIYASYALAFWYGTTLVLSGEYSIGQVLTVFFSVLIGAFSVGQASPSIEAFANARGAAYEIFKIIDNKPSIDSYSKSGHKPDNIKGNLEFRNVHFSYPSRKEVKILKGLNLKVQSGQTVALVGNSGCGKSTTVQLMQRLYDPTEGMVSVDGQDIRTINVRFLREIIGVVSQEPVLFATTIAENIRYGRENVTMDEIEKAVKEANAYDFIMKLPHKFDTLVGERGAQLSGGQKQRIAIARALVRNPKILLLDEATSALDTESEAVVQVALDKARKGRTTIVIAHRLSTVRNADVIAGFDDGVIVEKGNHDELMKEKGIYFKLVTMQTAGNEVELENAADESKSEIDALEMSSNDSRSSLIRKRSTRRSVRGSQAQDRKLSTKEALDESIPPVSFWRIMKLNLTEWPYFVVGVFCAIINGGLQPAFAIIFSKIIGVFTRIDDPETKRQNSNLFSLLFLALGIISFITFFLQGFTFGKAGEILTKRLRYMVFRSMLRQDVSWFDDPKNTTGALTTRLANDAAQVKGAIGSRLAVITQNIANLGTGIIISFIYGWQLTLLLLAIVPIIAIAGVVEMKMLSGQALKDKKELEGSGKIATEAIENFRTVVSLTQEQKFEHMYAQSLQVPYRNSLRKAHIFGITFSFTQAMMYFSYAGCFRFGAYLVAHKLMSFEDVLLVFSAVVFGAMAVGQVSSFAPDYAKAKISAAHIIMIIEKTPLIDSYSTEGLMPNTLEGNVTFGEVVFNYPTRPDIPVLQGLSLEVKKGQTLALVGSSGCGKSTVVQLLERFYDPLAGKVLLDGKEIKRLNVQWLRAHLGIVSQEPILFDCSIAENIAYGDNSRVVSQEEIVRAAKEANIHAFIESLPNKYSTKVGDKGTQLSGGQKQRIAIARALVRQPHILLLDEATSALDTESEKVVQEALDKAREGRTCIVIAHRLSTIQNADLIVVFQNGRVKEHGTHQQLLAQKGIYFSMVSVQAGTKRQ
Sequence of Cholinesterase (P81908 whole entry): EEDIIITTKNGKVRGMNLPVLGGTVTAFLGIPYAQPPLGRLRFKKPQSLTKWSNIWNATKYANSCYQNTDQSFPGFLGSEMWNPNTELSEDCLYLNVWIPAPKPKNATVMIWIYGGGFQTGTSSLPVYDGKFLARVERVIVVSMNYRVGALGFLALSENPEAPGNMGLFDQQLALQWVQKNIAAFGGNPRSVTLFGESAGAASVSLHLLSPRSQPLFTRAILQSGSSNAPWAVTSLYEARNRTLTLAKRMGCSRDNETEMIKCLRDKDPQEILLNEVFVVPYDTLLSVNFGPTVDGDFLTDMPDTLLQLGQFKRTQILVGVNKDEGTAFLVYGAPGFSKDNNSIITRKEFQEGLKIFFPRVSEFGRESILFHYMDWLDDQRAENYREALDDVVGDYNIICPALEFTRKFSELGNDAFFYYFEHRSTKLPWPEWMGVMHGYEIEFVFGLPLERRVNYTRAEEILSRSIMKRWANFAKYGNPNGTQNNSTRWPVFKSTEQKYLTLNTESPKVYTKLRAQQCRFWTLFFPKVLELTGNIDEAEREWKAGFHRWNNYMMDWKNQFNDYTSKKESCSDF

Structure (SMILES) | pIC50 (Acetylcholinesterase [1]) | inhibition [2] [%] | inhibition [3] [%] | pKi [4] | inhibition (Acetylcholinesterase [5]) [%] | other results
CCOc1cc(N)ccc1C(=O)CCC1CCN(CC2CCCCC2)CC1 | 7.06 | 101 | 38 | 7.61 | 93 | 
Nc1cc(OCCF)c(C(=O)CCC2CCN(CC3CCCCC3)CC2)cc1I |  | 101 | 22 | 6.28 | 45 | 
COc1c(C(=O)CCC2CCN(CC3CCCCC3)CC2)cc(F)c(N)c1I | 6.63 | 89 | 2 |  | 89 | 
COc1cc(N)c(F)cc1C(=O)CCC1CCN(CC2CCCCC2)CC1 |  |  |  |  |  | inhibition at 72 h, 10 µM [6]: 0%; pIC50 (Cholinesterase): 5.21; inhibition at 24 h, 1 µM (P-glycoprotein (ABCB1) [7]): 125%; solubility thermodynamic [8]: 104 µM (≈ 39.2 µg/mL); Activity [9]: Non-toxic; bioavailability [10]: 3.6%; inhibition at 72 h, 1 µM [11]: 0%; pKi [12]: 8.02; inhibition at 24 h, 10 µM (P-glycoprotein (ABCB1) [13]): 111%; Activity [14]: Non-toxic; solubility thermodynamic [15]: 444 µM (≈ 167 µg/mL); Activity [16]: Non-toxic; AUC [17]: 9.26 ng·h/mL; solubility thermodynamic [18]: 2 µM (≈ 0.753 µg/mL); bioavailability [19]: 12.4%; Activity [20]: Non-toxic; AUC [21]: 7.66 ng·h/mL; pEC50 [22]: 8.89
Nc1ccc(C(=O)CCC2CCN(CC3CCCCC3)CC2)cc1 | 6.50 | 80 | 4 |  | 78 | 
O=C(CCC1CCN(CC2CCCCC2)CC1)c1ccc(O)cc1 |  | 102 | 58 | 7.75 | 35 | 
Nc1ccc(C(=O)CCC2CCN(CC3CCCCC3)CC2)cc1Cl | 7.30 | 97 | 10 |  | 96 | 
COc1cc(N)c(Br)cc1C(=O)CCC1CCN(CC2CCCCC2)CC1 |  | 105 | 61 |  |  | inhibition (Acetylcholinesterase [23]): 98%
COc1cc(NC(C)=O)c(Cl)cc1C(=O)CCC1CCN(CC2CCCCC2)CC1 |  | 94 | 1 | 6.57 | 98 | 
COc1ccccc1C(=O)CCC1CCN(CC2CCCCC2)CC1 | 6.78 | 102 | 31 | 6.92 | 85 | 
Nc1cc(O)c(C(=O)CCC2CCN(CC3CCCCC3)CC2)cc1Cl |  | 96 | 3 |  | 93 | 
